Hsp70 act – Hsp70 transcriptional activators, primary screen, cell-based, HeLa, Hsp70 promoter luciferase, luminescence, 10 µM | HeLa Hsp70 promoter luciferase reporter; scaled: vehicle 0, proteasome-inhibitor control 100% | activation, % at 10 µM | 0.04% of 200,000 active | AID 1203, 2008;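 active = activation above the mean across all tested compounds plus 3 SD, cutoff set per campaign, cut at about 5.5% in these data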;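 note: 100% = MG132 at 30 µM as the positive control and 0% = DMSO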
CHOP inh – inhibitors of CHOP promoter induction, primary screen, cell-based, unfolded protein response, luciferase reporter | CHO-K1 CHOP-promoter luciferase, tunicamycin-induced, 15-18 h | 3.8% of 220,000 active | inhibition, % at 10 µM | AID 2732, 2010;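 active = compounds that reduced the stress-induced luciferase reporter signal by more than about 70% of percent inhibition, limit read from the data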;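 note: 0% = tunicamycin plus vehicle and 100% = wells without tunicamycin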
MDM2 E3 inh – MDM2-luciferase reporter signal enhancers, primary screen, MDM2 E3 ligase inhibitor project, cell-based, luminescence, 1536-well; E3 ubiquitin-protein ligase Mdm2 (Homo sapiens), Q00987; cell-based MDM2 ubiquitination luciferase reporter, 2 h; 0 = plate control, 100 = twice control, blank-subtracted; signal enhancement, % at 5 µM; 0.11% of 210,000 active; AID 1230, 2008;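 active = signal enhancement of 30% or more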;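 note: luminescence tracks abundance of the self-degrading MDM2-luciferase fusion protein; higher signal means inhibition of MDM2 E3 ligase activity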
Target sequence (Q00987 whole entry, looked up, the tested form may be a part): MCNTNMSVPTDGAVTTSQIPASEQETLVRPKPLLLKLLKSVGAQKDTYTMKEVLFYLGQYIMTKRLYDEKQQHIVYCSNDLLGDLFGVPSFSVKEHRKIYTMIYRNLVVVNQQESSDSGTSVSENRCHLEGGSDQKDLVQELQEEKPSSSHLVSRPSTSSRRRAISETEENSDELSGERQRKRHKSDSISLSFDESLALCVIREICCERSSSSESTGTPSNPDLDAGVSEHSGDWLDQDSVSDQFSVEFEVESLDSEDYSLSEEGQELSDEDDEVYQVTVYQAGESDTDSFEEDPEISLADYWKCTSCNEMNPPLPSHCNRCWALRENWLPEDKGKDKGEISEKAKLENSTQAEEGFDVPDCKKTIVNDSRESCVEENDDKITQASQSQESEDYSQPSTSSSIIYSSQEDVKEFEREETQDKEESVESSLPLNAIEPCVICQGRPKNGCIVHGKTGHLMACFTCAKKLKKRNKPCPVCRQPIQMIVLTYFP
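Assay system: stable mammalian line carrying autodegrading MDM2–luciferase fusion reporter; Input: 2000 cells in each well; Compound dosing: single-point 5 µM; Schedule: 2 h compound exposure at 37 °C; Signal: SteadyLite luciferase luminescence after 15 min room-temperature reagent incubation; Evaluation: % luminescence enhancement versus blank-corrected plate control mean; Benchmarks: plate controls and plate blanks.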
S1P3 antagonist – S1P3 receptor antagonists, primary screen, cell-based; Sphingosine 1-phosphate receptor 3 (Homo sapiens), Q99500; CHO S1P3 NFAT-BLA reporter, FRET fluorescence, antagonist mode; inhibition, % at 4.98 µM; 0.27% of 170,000 active;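 active = inhibition above the plate cutoff, the mean inhibition of test wells on that plate plus 3 SD, cut at about 28% in these data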;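 note: cells challenged with S1P at its EC80 of 0.8 µM; blue over green emission ratio from cleaved BLA substrate after 4 h stimulation; 0% = S1P-stimulated wells and 100% = unstimulated DMSO-only wells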
Active calls of the source: *. Only some compounds are listed: those with a hit (about 4% of all), similar ones and a draw of the others.

CCOc1ccc(S(=O)(=O)NCCCN2CCOCC2)c2ccccc12 was read as Hsp70 act 0.2, CHOP inh -9.9, MDM2 E3 inh -13.1 and S1P3 antagonist -15.9.
Screening Fc1ccc(N/N=C/c2ccncc2)c(F)c1 returned Hsp70 act 0.0, CHOP inh -4.9, MDM2 E3 inh -4.8 and S1P3 antagonist 12.3.
CC(=O)c1c(C)oc2c1C(=O)c1ccccc1C2=O was read as Hsp70 act -0.2, CHOP inh 73.0* and S1P3 antagonist -8.3.
For O=C(CNc1ccccc1C(=O)O)c1ccccc1 the results were CHOP inh -10.4, MDM2 E3 inh -15.8 and S1P3 antagonist -1.9.
For CCN(CC)c1nc(C)c2c(c1C#N)CC(C)(C)OC2 the results were Hsp70 act 1.3, CHOP inh 74.1* and MDM2 E3 inh 7.0.
`CCCCCn1nnc2c(=O)oc3ccccc3c21` gave Hsp70 act -0.2, CHOP inh -13.5, MDM2 E3 inh -1.3 and S1P3 antagonist -13.3.
`C[C@H]1CC2C3CCC4=CC(=O)C=C[C@]4(C)[C@@]3(Cl)[C@@H](O)C[C@]2(C)[C@@]1(O)C(=O)CO` (some centres not stated) gave CHOP inh 6.7.
For O=C(CN1C(=O)c2cccc3cccc(c23)C1=O)NCCN1CCOCC1 the results were Hsp70 act 0.0, CHOP inh -4.5, MDM2 E3 inh -10.1 and S1P3 antagonist -6.2.
`c1ccc2c3c([nH]c2c1)-c1[nH]ncc1CC3` gave Hsp70 act 0.1, CHOP inh 70.6*, MDM2 E3 inh -5.4 and S1P3 antagonist -12.0.
For CCOC(=O)c1cnc(-n2nc(C)cc2C)nc1NC the results were Hsp70 act 0.3, CHOP inh -22.6, MDM2 E3 inh -6.5 and S1P3 antagonist -14.2.
Screening O=C(CCc1ccccc1)NC(=S)Nc1ccccc1Br returned Hsp70 act 0.0, CHOP inh 23.9, MDM2 E3 inh -20.9 and S1P3 antagonist -7.8.
Screening COc1ccccc1-c1c(C(F)(F)F)oc2cc(OCC(=O)Nc3ccccc3C(F)(F)F)ccc2c1=O returned Hsp70 act -0.4, CHOP inh 33.9, MDM2 E3 inh 0.1 and S1P3 antagonist 0.3.
For CNC(=O)CNC(=O)Nc1ccc(C)cc1 the results were Hsp70 act -0.4, CHOP inh -4.9, MDM2 E3 inh -10.9 and S1P3 antagonist -22.5.
`CCOC(=O)/C(N=Nc1ccc(Cl)cc1)=C(/O)c1ccc([N+](=O)[O-])cc1` gave Hsp70 act -0.3, CHOP inh 86.3* and MDM2 E3 inh -10.8.
CC(=O)CCc1ccc(Oc2nc(-c3cccnc3)nc3ccccc23)cc1 was read as Hsp70 act -0.2, CHOP inh 38.6, MDM2 E3 inh -15.5 and S1P3 antagonist -10.0.
Screening Cc1cc(N=Cc2c(O)ccc3cc(Br)ccc23)no1 returned Hsp70 act -0.5, CHOP inh -13.2, MDM2 E3 inh 4.9 and S1P3 antagonist -13.3.
Screening COc1ccc(-c2nnc(SCC(=O)Nc3nc4ccccc4s3)n2C)cc1 returned Hsp70 act -0.4, CHOP inh 93.4* and MDM2 E3 inh -0.2.
`CCCOn1c(OCC(C)C)nc2ccccc2c1=O` gave Hsp70 act -0.2, CHOP inh 72.8*, MDM2 E3 inh -6.9 and S1P3 antagonist -33.8.
CCN1CCN(S(=O)(=O)c2cc(OCC(=O)NC3CCCCC3)c(C)cc2Cl)CC1 was read as Hsp70 act 0.0, MDM2 E3 inh -11.4 and S1P3 antagonist 0.2.
CC(C)Oc1ccc(C(=O)Nc2ccc(N3CCCC3)cc2)cc1 was read as Hsp70 act -0.3, CHOP inh 72.8*, MDM2 E3 inh -13.3 and S1P3 antagonist -17.5.
For Cc1[nH]c2ccccc2c1-c1nc(-c2ccc(Cl)cc2)nnc1-c1ccccc1 the results were Hsp70 act 0.3, CHOP inh 75.8*, MDM2 E3 inh -0.5 and S1P3 antagonist 7.1.
Screening CCCCCCC1CCC(c2nc(-c3ccncc3)no2)CC1 (configuration not stated) returned Hsp70 act 0.3, CHOP inh -3.3 and MDM2 E3 inh -11.8.
`Cc1cc(C)nc(N2CCCC(C(=O)NCCc3ccccc3F)C2)n1` (configuration not stated) gave Hsp70 act -0.2, CHOP inh 31.1, MDM2 E3 inh 3.7 and S1P3 antagonist -12.1.
Screening CCCOc1ccc(S(=O)(=O)NCCCN2CCOCC2)c2ccccc12 returned Hsp70 act 0.1, CHOP inh 71.2*, MDM2 E3 inh -6.3 and S1P3 antagonist 16.2.
For CCN1/C(=C\c2ccc3cc(C)ccc3[n+]2CC)Sc2cc(C)c(C)cc21 the results were Hsp70 act -0.1, CHOP inh 55.2, MDM2 E3 inh -22.2 and S1P3 antagonist 19.6.
For COc1ccc([N+](=O)[O-])cc1NC(=S)NC(C)=O the results were Hsp70 act -0.2, CHOP inh 13.2, MDM2 E3 inh -6.5 and S1P3 antagonist -10.4.
Screening O=C(Nc1ccc(Cl)c(Cl)c1)Nc1ccc(Br)cc1F returned Hsp70 act 0.1, CHOP inh 101.4*, MDM2 E3 inh -3.3 and S1P3 antagonist -4.7.
Screening FC(F)(F)c1cccc(Cc2noc(CN3CCCCC3c3ccccn3)n2)c1 (configuration not stated) returned Hsp70 act -0.5, CHOP inh 73.6*, MDM2 E3 inh -0.5 and S1P3 antagonist 4.5.
Screening C/C(=N\NC(=O)Cc1c[nH]c2ccccc12)c1ccc2ccccc2c1 returned Hsp70 act 0.2, CHOP inh 81.3*, MDM2 E3 inh 0.8 and S1P3 antagonist 3.8.
Cc1oc(-c2ccc3c(c2)OCCO3)cc1C(=O)O was read as Hsp70 act -0.4, CHOP inh 72.1*, MDM2 E3 inh -56.5 and S1P3 antagonist 0.2.
COCC(C)NC(=O)CSc1nc(-c2ccccc2)c(-c2ccccc2)o1 (configuration not stated) was read as Hsp70 act -0.1, CHOP inh 38.5 and MDM2 E3 inh -1.7.
Screening CCC(C(=O)NC(C)(C)C)N(C(=O)c1ccc(Cl)nc1)C1CCCC1 (configuration not stated) returned Hsp70 act -0.2, CHOP inh -29.0, MDM2 E3 inh 4.4 and S1P3 antagonist -5.4.
COc1ccc(/C=C2\SC(=O)N(CC(=O)NNC(=O)c3ccccc3O)C2=O)cc1 was read as Hsp70 act 0.0, CHOP inh 78.3*, MDM2 E3 inh -10.9 and S1P3 antagonist 1.9.
`O=C(CNC(=O)c1ccco1)NCC(=O)OCc1cccc(Cl)c1` gave Hsp70 act 0.0, CHOP inh 20.4 and MDM2 E3 inh -6.3.

Screening data: PubChem, several laboratories
